Assay [1] addresses 72 kDa type IV collagenase (Homo sapiens, UniProt P08253). Briefly: Inhibition of MMP2 by microtiter plate fluorimetric assay. In outline:
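Substrate was succinylated gelatin, in 50 mM sodium borate buffer, pH 8.5. Compound and enzyme were preincubated 30 min at 37 °C, then incubated another 60 min at 37 °C after substrate addition. Controls were a 100% group without compound and a blank with enzyme only.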

The next assay concerns the target Aminopeptidase N (Homo sapiens, UniProt P15144). Briefly: Inhibition of aminopeptidase N by microtiter plate fluorimetric assay. The note with it: in the assay text read “spectrophotometric” for “fluorimetric”. In outline:
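Substrate was L-leucine p-nitroanilide, in 50 mM sodium phosphate buffer, pH 7.2. Enzyme and compound were preincubated 30 min at 37 °C, then incubated 60 min at 37 °C with substrate. OD405 was read. Inhibition % = [OD(100%) − OD(compound)]/[OD(100%) − OD(blank)] × 100, where 100% has no compound and blank has enzyme only.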

Sequence of 72 kDa type IV collagenase (P08253 whole entry): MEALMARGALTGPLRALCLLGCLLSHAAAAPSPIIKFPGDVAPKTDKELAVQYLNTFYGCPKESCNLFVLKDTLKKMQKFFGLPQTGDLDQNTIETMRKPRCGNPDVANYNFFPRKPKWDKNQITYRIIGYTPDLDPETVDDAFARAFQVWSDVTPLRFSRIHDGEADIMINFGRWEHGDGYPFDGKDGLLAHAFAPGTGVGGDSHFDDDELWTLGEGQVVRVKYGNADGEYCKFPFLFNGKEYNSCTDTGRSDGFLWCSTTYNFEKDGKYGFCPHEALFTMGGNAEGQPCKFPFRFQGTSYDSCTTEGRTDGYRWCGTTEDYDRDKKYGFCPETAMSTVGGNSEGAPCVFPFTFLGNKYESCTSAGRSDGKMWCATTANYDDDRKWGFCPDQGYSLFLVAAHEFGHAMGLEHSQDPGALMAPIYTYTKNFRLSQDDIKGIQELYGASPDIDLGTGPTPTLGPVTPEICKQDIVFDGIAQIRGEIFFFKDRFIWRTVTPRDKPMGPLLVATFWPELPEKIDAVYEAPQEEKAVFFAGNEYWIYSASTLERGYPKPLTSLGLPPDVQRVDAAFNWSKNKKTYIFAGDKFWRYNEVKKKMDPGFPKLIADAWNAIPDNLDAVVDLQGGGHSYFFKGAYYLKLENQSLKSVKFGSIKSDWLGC
Sequence of Aminopeptidase N (P15144 whole entry): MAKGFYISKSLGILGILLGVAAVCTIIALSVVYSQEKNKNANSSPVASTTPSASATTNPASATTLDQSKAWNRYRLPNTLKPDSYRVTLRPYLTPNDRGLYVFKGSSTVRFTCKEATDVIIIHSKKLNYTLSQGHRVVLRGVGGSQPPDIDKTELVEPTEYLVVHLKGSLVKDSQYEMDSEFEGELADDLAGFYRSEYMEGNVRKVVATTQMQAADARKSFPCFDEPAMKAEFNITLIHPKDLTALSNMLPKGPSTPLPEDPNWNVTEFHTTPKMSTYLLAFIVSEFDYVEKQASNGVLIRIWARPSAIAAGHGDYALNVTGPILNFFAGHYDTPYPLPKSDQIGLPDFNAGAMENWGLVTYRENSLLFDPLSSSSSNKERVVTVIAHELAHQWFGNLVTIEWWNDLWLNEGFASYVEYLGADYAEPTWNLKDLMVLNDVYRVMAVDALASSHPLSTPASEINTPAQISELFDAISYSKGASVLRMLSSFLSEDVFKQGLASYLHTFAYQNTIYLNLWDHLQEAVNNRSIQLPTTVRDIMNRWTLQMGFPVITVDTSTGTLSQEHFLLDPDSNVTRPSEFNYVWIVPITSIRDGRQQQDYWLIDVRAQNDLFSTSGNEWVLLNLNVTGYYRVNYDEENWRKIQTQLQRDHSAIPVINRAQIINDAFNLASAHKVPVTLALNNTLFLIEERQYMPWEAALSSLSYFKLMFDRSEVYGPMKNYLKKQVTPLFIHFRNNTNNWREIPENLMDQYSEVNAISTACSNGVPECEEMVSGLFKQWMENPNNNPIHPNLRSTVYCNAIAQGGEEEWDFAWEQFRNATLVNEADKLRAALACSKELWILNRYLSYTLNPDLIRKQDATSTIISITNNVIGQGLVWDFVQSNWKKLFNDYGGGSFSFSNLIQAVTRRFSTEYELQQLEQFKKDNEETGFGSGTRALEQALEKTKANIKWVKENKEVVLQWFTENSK

In the case of `COC(=O)[C@@H]1C[C@H](NC(=O)c2ccncc2)CN1C(C)=O`, the half-inhibitory concentration (IC50) – broadly, the concentration that inhibits the measured activity by half – is 2.2 µM in assay [1] and 74.8 µM against Aminopeptidase N.

`COC(=O)[C@@H]1C[C@H](N)CN1C(C)=O`: the IC50 in assay [1] is 1.5 µM; against Aminopeptidase N, 24.1 µM.

As for `COC(=O)[C@@H]1C[C@H](N=[N+]=[N-])CN1C(C)=O`, the IC50 was 2.6 µM in assay [1] and 73.7 µM on Aminopeptidase N.

For the molecule `COC(=O)[C@@H]1C[C@H](NC(=O)/C=C/c2ccccc2)CN1C(=O)CCc1ccc(OC)c(OC)c1`, the IC50 came out at 1.6 µM in assay [1] and 233 µM at Aminopeptidase N.

`COC(=O)[C@@H]1C[C@@H](OS(C)(=O)=O)CN1C(=O)/C=C/c1ccc(OC)c(OC)c1`: the 50% inhibitory concentration (IC50) in assay [1] was 1.1 µM; against Aminopeptidase N, 46.6 µM.

Regarding `COc1cc(C(=O)N[C@H]2C[C@@H](C(=O)NO)N(C(C)=O)C2)cc(OC)c1OC`, the results for the IC50 (in assay [1]; against Aminopeptidase N) were 0.001 µM and 33.5 µM, respectively.

In the case of `CC(=O)N1C[C@@H](NC(=O)c2cccnc2)C[C@H]1C(=O)NO`, the half-inhibitory concentration (IC50) in assay [1] came to 0.005 µM; against Aminopeptidase N, 29.8 µM.

With `COC(=O)[C@@H]1C[C@H](NC(=O)c2ccccc2)CN1C(C)=O`, the values for the IC50 (in assay [1]; on Aminopeptidase N) were 2.7 µM and 123 µM, respectively.

Take `COC(=O)[C@@H]1C[C@H](NC(=O)c2ccc(Cl)cc2)CN1C(C)=O`: the IC50 is 4.2 µM in assay [1] and 122 µM against Aminopeptidase N.

In the case of `COC(=O)[C@@H]1C[C@H](NC(=O)c2cnccn2)CN1C(C)=O`, the IC50 in assay [1] turned out to be 2.1 µM; on Aminopeptidase N, 82.6 µM.

For `COC(=O)[C@@H]1C[C@H](NC(=O)c2ccc([N+](=O)[O-])cc2)CN1C(C)=O`, the IC50 in assay [1] amounted to 5.2 µM; on Aminopeptidase N, 72.3 µM.

As to `COC(=O)[C@@H]1C[C@H](NC(=O)c2cccnc2)CN1C(C)=O`, the IC50 was 1 µM in assay [1] and 78.4 µM on Aminopeptidase N.

As for `CC(=O)N1C[C@@H](NC(=O)/C=C/c2ccccc2)C[C@H]1C(=O)NO`, the IC50 in assay [1] worked out at 0.004 µM; on Aminopeptidase N, 56.1 µM.

With `COc1ccc(CCC(=O)N2C[C@@H](NC(=O)/C=C/c3ccccc3)C[C@H]2C(=O)NO)cc1OC`, the IC50 in assay [1] came to 0.011 µM; against Aminopeptidase N, 96.6 µM.

For `COC(=O)CNC(=O)[C@@H]1C[C@H](NC(=O)c2cc(OC)c(OC)c(OC)c2)CN1C(C)=O`, the figures for the IC50 (in assay [1]; on Aminopeptidase N) were 0.109 µM and 121 µM, respectively.

With `COC(=O)[C@@H]1C[C@@H](O)CN1C(=O)/C=C/c1ccc(OC)c(OC)c1`, the IC50 in assay [1] was 2.9 µM; against Aminopeptidase N, 81.8 µM.

With `COC(=O)[C@@H]1C[C@@H](OS(=O)(=O)c2ccc(C)cc2)CN1C(C)=O`, the IC50 was 0.3 µM in assay [1] and 30.4 µM against Aminopeptidase N.

For `COC(=O)[C@@H]1C[C@H](NC(=O)c2cccnc2)CN1C(=O)/C=C/c1ccc(OC)c(OC)c1`, the results for the IC50 (in assay [1]; against Aminopeptidase N) were 3 µM and 137 µM, respectively.

Regarding `COC(=O)[C@@H]1C[C@H](N=[N+]=[N-])CN1C(=O)/C=C/c1ccc(OC)c(OC)c1`, the IC50 in assay [1] was determined as 3.4 µM; against Aminopeptidase N, 71.3 µM.

For the molecule `COC(=O)[C@@H]1C[C@H](N)CN1C(=O)CCc1ccc(OC)c(OC)c1`, the IC50 in assay [1] worked out at 2.1 µM; on Aminopeptidase N, 68.4 µM.

As to `COC(=O)[C@@H]1C[C@@H](O)CN1C(C)=O`, the IC50 in assay [1] was determined as 2 µM; against Aminopeptidase N it was 38.6 µM.

Turning to `COC(=O)[C@@H]1C[C@H](N)CN1C(=O)/C=C/c1ccc(OC)c(OC)c1`, the IC50 against Aminopeptidase N was found to be 70.6 µM.

Regarding `COC(=O)[C@@H]1C[C@H](NC(=O)/C=C/c2ccccc2)CN1C(C)=O`, the IC50 in assay [1] turned out to be 0.1 µM; on Aminopeptidase N, 135 µM.

As to `COC(=O)[C@@H]1C[C@H](NC(=O)c2cc(OC)c(OC)c(OC)c2)CN1C(C)=O`, the IC50 turned out to be 0.1 µM in assay [1] and 98.4 µM against Aminopeptidase N.

Take `COc1ccc(CCC(=O)N2C[C@@H](NC(=O)c3cccnc3)C[C@H]2C(=O)NO)cc1OC`: the values for the IC50 (in assay [1]; at Aminopeptidase N) were 0.012 µM and 62.2 µM, respectively.

Regarding `COC(=O)[C@@H]1C[C@H](NC(=O)c2cccnc2)CN1C(=O)CCc1ccc(OC)c(OC)c1`, the IC50 amounted to 2.2 µM in assay [1] and 196 µM against Aminopeptidase N.

`COC(=O)[C@@H]1C[C@H](NC(=O)c2ccc(Br)cc2)CN1C(C)=O`: the half-inhibitory concentration (IC50) in assay [1] came to 6.1 µM; at Aminopeptidase N it was 149 µM.

For `COC(=O)[C@@H]1C[C@H](NC(=O)/C=C/c2ccc(OC)c(OC)c2)CN1C(C)=O`, the IC50 in assay [1] was 0.8 µM; against Aminopeptidase N, 162 µM.

Turning to `COc1cc(C(=O)N[C@H]2C[C@@H](C(=O)O)N(C(C)=O)C2)cc(OC)c1OC`, the IC50 in assay [1] amounted to 0.016 µM; against Aminopeptidase N, 51.4 µM.

For the origin of these results see ChEMBL document CHEMBL1140993, “Design, synthesis and preliminary evaluation of novel pyrrolidine derivatives as matrix metalloproteinase inhibitors” (Eur J Med Chem, 2008).
